From the M2OR odorant receptor database
Positions count from the first letter of the chain named.

Experiments:
Details in all cases: stereoisomer not certain
OR8D2 (Homo sapiens) = target: T1, OR8D2 (Homo sapiens) (UniProt Q9GZM6)
T1 sequence (whole entry): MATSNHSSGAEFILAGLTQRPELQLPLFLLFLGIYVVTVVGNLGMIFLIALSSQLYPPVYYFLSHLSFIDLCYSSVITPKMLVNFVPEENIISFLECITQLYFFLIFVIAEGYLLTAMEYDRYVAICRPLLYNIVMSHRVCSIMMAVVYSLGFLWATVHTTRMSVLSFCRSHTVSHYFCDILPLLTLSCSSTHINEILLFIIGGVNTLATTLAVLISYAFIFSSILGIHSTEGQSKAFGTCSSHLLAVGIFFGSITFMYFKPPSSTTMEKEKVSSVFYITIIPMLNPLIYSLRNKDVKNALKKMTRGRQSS
Summary of the method: (§1)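 Assay methods differ from source to source, frequently being transient luciferase assays in mammalian cell lines. For each receptor–molecule pair, the label responsive (active) applies when the original authors judged the measured signal statistically different from baseline, and non-responsive (inactive) applies otherwise.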

OR8D4 (Homo sapiens) = target: T2, OR8D4 (Homo sapiens) (UniProt Q8NGM9)
T2 sequence (whole entry): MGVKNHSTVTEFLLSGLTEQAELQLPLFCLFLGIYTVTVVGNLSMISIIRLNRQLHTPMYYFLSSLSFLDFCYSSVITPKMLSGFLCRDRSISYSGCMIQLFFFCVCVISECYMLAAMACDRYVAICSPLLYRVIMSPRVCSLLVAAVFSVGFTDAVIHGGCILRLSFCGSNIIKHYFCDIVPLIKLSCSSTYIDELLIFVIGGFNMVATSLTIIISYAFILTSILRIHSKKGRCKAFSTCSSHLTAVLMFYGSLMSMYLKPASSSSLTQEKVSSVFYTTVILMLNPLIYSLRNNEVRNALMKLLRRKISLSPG
Summary of the method: as §1

OR8D4 C120Y R133K = test system: T3, OR8D4 C120Y R133K
T3 sequence (whole entry): T2 sequence (whole entry) with C120Y, R133K
Summary of the method: as §1

OR8G1 (Homo sapiens) = target: T4, OR8G1 (Homo sapiens) (UniProt Q15617)
T4 sequence (whole entry): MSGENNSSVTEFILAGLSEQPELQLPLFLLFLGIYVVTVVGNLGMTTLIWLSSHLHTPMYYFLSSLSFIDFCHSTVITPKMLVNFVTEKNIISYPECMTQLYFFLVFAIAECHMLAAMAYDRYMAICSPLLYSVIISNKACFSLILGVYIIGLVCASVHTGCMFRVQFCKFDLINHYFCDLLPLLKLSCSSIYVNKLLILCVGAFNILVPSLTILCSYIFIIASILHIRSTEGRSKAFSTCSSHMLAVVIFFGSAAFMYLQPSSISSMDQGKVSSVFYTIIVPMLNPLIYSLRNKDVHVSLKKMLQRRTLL
Summary of the method: as §1

OR8G5 (Homo sapiens) = target: T5, OR8G5 (Homo sapiens) (UniProt Q8NG78)
T5 sequence (whole entry): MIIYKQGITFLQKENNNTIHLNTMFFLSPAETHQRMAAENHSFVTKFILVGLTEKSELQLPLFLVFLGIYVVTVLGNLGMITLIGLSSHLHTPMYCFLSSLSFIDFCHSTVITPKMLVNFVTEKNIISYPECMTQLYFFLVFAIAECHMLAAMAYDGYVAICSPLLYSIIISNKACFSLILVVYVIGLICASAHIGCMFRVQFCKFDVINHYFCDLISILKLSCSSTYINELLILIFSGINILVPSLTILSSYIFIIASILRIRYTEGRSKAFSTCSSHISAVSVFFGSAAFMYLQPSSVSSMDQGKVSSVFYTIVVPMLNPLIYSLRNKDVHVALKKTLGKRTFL
Summary of the method: as §1

OR8H1 (Homo sapiens) = target: T6, OR8H1 (Homo sapiens) (UniProt Q8NGG4)
T6 sequence (whole entry): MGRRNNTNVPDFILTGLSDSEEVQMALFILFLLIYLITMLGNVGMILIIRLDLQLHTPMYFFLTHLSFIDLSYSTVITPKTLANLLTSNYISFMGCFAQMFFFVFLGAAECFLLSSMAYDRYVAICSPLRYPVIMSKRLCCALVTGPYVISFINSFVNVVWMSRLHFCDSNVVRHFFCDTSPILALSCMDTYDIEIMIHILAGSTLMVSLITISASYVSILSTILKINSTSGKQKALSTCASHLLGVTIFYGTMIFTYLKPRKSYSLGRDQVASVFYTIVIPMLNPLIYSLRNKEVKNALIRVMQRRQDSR
Summary of the method: as §1

OR8H2 (Homo sapiens) = target: T7, OR8H2 (Homo sapiens) (UniProt Q8N162)
T7 sequence (whole entry): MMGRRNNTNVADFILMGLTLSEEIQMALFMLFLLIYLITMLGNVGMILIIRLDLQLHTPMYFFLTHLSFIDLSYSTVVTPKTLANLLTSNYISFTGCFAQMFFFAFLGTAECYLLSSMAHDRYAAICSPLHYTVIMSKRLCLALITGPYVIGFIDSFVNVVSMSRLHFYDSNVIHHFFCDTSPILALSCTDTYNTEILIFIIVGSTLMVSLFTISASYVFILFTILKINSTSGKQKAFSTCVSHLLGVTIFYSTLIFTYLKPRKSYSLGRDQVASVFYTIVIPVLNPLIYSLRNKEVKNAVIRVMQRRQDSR
Summary of the method: as §1

OR8H2 H120Y Y169C V284M = test system: T8, OR8H2 H120Y Y169C V284M
T8 sequence (whole entry): T7 sequence (whole entry) with H120Y, Y169C, V284M
Summary of the method: as §1

OR8H3 (Homo sapiens) = target: T9, OR8H3 (Homo sapiens) (UniProt Q8N146)
T9 sequence (whole entry): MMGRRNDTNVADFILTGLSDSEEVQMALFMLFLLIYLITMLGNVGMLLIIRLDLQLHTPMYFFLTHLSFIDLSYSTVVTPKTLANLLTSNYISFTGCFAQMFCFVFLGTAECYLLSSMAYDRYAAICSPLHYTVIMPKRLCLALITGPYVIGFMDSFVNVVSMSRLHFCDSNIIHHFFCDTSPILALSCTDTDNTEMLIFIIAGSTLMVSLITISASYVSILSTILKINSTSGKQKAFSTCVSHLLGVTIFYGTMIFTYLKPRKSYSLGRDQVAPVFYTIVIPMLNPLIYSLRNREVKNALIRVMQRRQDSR
Summary of the method: as §1

OR8H3 = test system: T10, OR8H3
T10 sequence (whole entry): T9 sequence (whole entry) with P137S
Summary of the method: as §1

OR8I2 (Homo sapiens) = target: T11, OR8I2 (Homo sapiens) (UniProt Q8N0Y5)
T11 sequence (whole entry): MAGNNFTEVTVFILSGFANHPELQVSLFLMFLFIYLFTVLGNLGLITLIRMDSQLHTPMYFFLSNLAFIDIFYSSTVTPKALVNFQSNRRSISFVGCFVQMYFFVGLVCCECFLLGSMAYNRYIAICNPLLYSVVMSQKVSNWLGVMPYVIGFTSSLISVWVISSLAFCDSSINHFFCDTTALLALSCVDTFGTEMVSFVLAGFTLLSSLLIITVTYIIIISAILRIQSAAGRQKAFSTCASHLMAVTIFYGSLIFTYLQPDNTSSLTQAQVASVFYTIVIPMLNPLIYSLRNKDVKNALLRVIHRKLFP
Summary of the method: as §1

OR8J1 (Homo sapiens) = target: T12, OR8J1 (Homo sapiens) (UniProt Q8NGP2)
T12 sequence (whole entry): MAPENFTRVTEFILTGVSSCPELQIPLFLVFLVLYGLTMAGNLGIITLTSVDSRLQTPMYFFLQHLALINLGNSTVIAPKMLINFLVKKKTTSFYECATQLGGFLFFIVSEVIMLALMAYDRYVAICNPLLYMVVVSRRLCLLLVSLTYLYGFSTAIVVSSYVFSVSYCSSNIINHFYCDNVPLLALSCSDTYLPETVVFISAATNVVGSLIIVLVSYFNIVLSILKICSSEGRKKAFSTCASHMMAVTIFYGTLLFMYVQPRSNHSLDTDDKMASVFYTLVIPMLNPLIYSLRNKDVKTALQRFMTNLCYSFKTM
Summary of the method: as §1

OR8J1 = test system: T13, OR8J1
T13 sequence (whole entry): T12 sequence (whole entry) with Y120C
Summary of the method: as §1

OR8J3 (Homo sapiens) = target: T14, OR8J3 (Homo sapiens) (UniProt Q8NGG0)
T14 sequence (whole entry): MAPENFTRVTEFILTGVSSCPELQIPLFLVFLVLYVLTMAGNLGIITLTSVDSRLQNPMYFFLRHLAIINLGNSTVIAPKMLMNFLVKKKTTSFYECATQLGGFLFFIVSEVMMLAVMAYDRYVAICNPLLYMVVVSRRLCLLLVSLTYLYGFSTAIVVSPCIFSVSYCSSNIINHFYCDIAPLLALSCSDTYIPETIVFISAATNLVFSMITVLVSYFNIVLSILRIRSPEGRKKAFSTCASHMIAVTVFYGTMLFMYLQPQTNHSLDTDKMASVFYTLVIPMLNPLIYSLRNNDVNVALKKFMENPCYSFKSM
Summary of the method: as §1

OR8J3 E4V = test system: T15, OR8J3 E4V
T15 sequence (whole entry): T14 sequence (whole entry) with E4V
Summary of the method: as §1

OR8K1 (Homo sapiens) = target: T16, OR8K1 (Homo sapiens) (UniProt Q8NGG5)
T16 sequence (whole entry): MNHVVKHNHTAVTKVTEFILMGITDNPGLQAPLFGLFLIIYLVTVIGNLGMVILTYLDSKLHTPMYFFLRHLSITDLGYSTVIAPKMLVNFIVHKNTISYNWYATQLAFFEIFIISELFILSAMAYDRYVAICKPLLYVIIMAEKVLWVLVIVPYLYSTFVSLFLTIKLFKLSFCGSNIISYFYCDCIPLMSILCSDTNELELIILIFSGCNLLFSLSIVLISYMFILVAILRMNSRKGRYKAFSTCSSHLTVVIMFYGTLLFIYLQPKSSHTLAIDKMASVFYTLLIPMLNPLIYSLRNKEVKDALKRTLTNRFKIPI
Summary of the method: as §1

OR8K3 (Homo sapiens) = target: T17, OR8K3 (Homo sapiens) (UniProt Q8NH51)
T17 sequence (whole entry): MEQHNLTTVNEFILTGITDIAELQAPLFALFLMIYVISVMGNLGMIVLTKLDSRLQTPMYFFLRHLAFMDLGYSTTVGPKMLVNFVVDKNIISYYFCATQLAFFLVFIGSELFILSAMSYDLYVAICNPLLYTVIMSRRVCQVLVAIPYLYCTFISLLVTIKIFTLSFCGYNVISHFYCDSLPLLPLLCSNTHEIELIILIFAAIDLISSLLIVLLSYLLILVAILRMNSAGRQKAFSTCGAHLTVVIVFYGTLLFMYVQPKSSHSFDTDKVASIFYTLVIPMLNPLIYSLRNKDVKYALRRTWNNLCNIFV
Summary of the method: as §1

OR8K5 (Homo sapiens) = target: T18, OR8K5 (Homo sapiens) (UniProt Q8NH50)
T18 sequence (whole entry): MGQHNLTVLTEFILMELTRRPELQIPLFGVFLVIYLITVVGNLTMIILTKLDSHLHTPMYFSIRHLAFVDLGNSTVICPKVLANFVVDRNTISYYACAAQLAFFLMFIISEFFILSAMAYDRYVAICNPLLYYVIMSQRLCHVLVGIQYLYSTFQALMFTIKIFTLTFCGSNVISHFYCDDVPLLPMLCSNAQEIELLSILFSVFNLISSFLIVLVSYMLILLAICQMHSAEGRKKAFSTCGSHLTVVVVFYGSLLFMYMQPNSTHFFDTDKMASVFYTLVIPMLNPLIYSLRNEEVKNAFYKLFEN
Summary of the method: as §1

OR8S1 (Homo sapiens) = target: T19, OR8S1 (Homo sapiens) (UniProt Q8NH09)
T19 sequence (whole entry): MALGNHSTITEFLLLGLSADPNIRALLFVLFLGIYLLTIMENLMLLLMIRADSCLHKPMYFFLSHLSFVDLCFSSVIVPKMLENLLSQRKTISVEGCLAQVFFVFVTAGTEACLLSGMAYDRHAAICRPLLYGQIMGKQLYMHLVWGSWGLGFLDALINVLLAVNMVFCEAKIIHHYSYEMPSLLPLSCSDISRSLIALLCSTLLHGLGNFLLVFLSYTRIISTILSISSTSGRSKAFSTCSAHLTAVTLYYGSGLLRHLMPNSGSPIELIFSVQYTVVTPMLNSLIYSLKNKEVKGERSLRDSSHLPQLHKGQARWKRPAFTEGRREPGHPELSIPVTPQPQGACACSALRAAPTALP
Summary of the method: as §1

Measured: odorant receptor agonist call

CC1=C(O)C(=O)OC1C (centres undefined)
inactive: all assays above

CC1=NC(C)C(C)S1 (centres undefined)
inactive: all assays above

Cc1cnc(C)c(C)n1
inactive: all assays above

O=C1CCOc2ccccc21
inactive: OR8K5 (Homo sapiens)

CCC1OC(C)=C(O)C1=O (centres undefined)
inactive: all assays above

CCCCCC(S)C(C)CO (centres undefined)
not listed: OR8D4 C120Y R133K | OR8H2 H120Y Y169C V284M | OR8H3 | OR8J1 | OR8J3 E4V
inactive: all other assays above

CCC1OC(=O)C(O)=C1C (centres undefined)
inactive: all assays above

CCC(S)C(C)CO (centres undefined)
not listed: OR8D4 C120Y R133K | OR8H2 H120Y Y169C V284M | OR8H3 | OR8J1 | OR8J3 E4V
inactive: all other assays above
